M5 ag: CHRM5 agonism in calcium assay. CHO-K1 hM5 cells, Fluo-8 calcium fluorescence; 0% DMSO wells, 100% maximal acetylcholine response. activation, % at 3 µM. 360,000 tested, 0.19% active. AID 624037;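 active = activation above the run's mean over test compounds plus 3 SD, cut at about 23% in these data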;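 note: signal is peak over basal fluorescence ratio across the kinetic read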
CHRM4 antagonist: antagonists of human muscarinic M4 receptor (CHRM4); P08173; CHO-hM4 cells, ACh EC80, Fluo-8 calcium fluorescence; inhibition, % at 3 µM; 360,000 tested, 0.73% active; AID 624125;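 active = inhibition above its plate's cutoff, the mean inhibition of sample wells plus 3 SD, cut at about 27% in these data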;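 note: 0% = acetylcholine EC80 with DMSO and 100% = DMSO without agonist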
Target sequence (P08173 whole entry, looked up): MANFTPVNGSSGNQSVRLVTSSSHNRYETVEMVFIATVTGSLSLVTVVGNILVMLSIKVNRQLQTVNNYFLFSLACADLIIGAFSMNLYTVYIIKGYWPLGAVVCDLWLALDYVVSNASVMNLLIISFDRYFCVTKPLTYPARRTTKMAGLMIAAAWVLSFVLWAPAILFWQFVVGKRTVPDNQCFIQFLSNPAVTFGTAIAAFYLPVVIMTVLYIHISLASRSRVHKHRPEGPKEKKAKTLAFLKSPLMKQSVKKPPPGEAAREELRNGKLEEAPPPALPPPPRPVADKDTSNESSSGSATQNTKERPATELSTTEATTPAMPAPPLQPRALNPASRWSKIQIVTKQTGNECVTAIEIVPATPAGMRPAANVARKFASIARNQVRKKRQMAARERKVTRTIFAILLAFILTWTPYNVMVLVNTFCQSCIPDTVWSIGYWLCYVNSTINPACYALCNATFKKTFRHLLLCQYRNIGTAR
M4 ag: agonists of human muscarinic M4 receptor (CHRM4); CHO-K1 hM4/Gqi5, Fluo-8 calcium fluorescence; vehicle 0%, full acetylcholine response 100%; AID 624127; activation, % at 3 µM; P08173; 360,000 tested, 0.14% active;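 active = activation above the run mean over all test wells plus 3 SD, cut at about 32% in these data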;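 note: peak over basal fluorescence ratio per well then scaled between controls; 0% = DMSO wells and 100% = acetylcholine at EC100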
M5 antag: blocks acetylcholine activation of human M5 receptor. P08912. CHO-hM5 cells, Fluo-8 calcium fluorescence, ACh EC80. inhibition, % at 3 µM. 360,000 tested, 0.59% active. AID 624040;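 active = inhibition above a per-plate cutoff, the mean of that plate's test compounds plus 3 SD, cut at about 27% in these data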;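 note: 0% = acetylcholine EC80 with DMSO and 100% = DMSO without agonist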
M5 PAM: positive allosteric modulators of human muscarinic M5 receptor | P08912 | 360,000 tested, 0.3% active | AID 624038 | CHO-K1 hM5, Fluo-8 calcium, ACh EC20 PAM; 0% = ACh EC20, 100% = ACh EC100 | activation, % at 3 µM;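 active = activation above the run cutoff, the mean activation of all test compounds plus 3 SD, cut at about 18% in these data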
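Assay system: CHO-K1 hM5 cells. Also added: acetylcholine at EC20 concentration, added after compound. Dosing: 3 µM, single dose. Times: compound preincubation 140 s before EC20 acetylcholine addition. Signal: Fluo-8 calcium fluorescence. Measure: % activation relative to EC20 and EC100 ACh responses. Repeats: singlicate, one well per test compound.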
CHRM4 PAM: CHRM4 positive allosteric modulation. P08173. CHO-K1 hM4/Gqi5, Fluo-8 calcium fluorescence, ACh EC20; 0% = ACh EC20, 100% = maximal ACh. activation, % at 3 µM. 360,000 tested, 0.4% active. AID 624126;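 active = activation above its plate's cutoff, the mean activation of sample wells plus 3 SD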
* = called active by the depositor. The list is not random: actives were taken first. Their share in the collection is about 1.8%.

SMILES | M5 ag | CHRM4 antagonist | M4 ag | M5 antag | M5 PAM | CHRM4 PAM
CCc1nc2ccc(C(=O)NCCCn3ccnc3)cn2c1N(C)CCCc1ccccc1 | -3 | 27* | 5 | 10 | -15 | -10
CCOC(=O)N1CCN(C(=O)c2cc(C)no2)CC1 | 2 | -9 | 1 | 0 | 3 | 7
Nc1ccc2cc3[nH]c4cc(N)ccc4c3nc2c1 | 101* | 32* | 21 | 68* | -27 | -4
CC(N)=Nc1ccc([N+](=O)[O-])cc1 | -1 | -4 | 0 | -3 | 1 | 0
CCC1(c2ccc(F)cc2)NC(=O)N(CC(=O)Nc2ccc(C(N)=O)cc2)C1=O (stereo not given) | -1 | 7 | 1 | 9 | 5 | 2
O=C(CCSc1nnc(-c2ccncc2)o1)Nc1ccccc1 | 0 | -10 | 2 | -7 | 3 | 6
CCCCN1C2=C(C(=O)CC(C)(C)C2)C(c2ccccc2)C2=C1c1ccccc1C2=O (stereo not given) | -3 | -14 | 2 | 1 | -3 | 7
CC(C)(C)N1CC(C(=O)Nc2ccc(C(N)=O)cc2)CC1=O (stereo not given) | 0 | -8 | 0 | 12 | 3 | 1
C(=C\c1ccccc1)/CN1CCN(C(c2ccnc3ccccc23)c2nnnn2C2CCCC2)CC1 (stereo not given) | -8 | 31* | 1 | 86* | -22 | -15
Cc1ccc(NC(=O)C2COc3ccccc3O2)cc1C (stereo not given) | -1 | 0 | 0 | 13 | -8 | -2
COc1ccc(NC(=O)CC2C(=O)N(CCc3ccccc3)C(=S)N2Cc2cccnc2)cc1 (stereo not given) | 6 | 27* | 16 | 10 | -6 | -10
CCc1sc(C(=O)N2CCN(C(=O)c3ccccc3)CC2)cc1C | 0 | -7 | 1 | 15 | 0 | 7
COc1ccc(Oc2c(C)oc3c(CN4CCOCC4)c(O)ccc3c2=O)cc1 | -8 | 41* | 1 | 11 | -22 | -15
COc1cc(-c2cc3nc(NCc4ccco4)ccn3n2)cc(OC)c1OC | -1 | -3 | 3 | 7 | -6 | -2
COc1ccc(C(=O)NCCCNC(=O)c2cnccn2)cc1 | -1 | -1 | 2 | 9 | 4 | -2
CC1(C)CCN2CCC(C)(C)c3c(O)ccc1c32 | 95* | 26 | 30 | 41* | -16 | -13
COc1ccc(N=C2S/C(=C\c3ccc(OCC(=O)O)cc3)C(=O)N2CCc2c[nH]c3ccccc23)cc1 | 8 | -8 | 2 | -6 | -11 | -6
COc1ccc(CSc2nnc3[nH]c(=O)cc(N)n23)cc1 | -7 | -8 | 1 | 35* | -13 | 20
Cc1cccc(N2CCN(C(=O)CCC(=O)N3CC(C)Oc4ccc(C)cc43)CC2C)c1 (stereo not given) | 2 | 101* | 12 | 3 | -8 | -19
CCc1ccc([C@@H]2C[C@H]3[C@@H](CN2S(=O)(=O)c2ccc(C)cc2)C(=O)C[C@@H](c2ccc(Cl)cc2)N3S(=O)(=O)c2ccc(C)cc2)cc1 | 2 | 3 | 0 | -6 | 0 | -2
CN1/C(=C/C(=O)COC(=O)C2COc3ccccc3O2)C(C)(C)c2ccccc21 (stereo not given) | -1 | 2 | 1 | 8 | 3 | 3
COc1ccc(CN(CCC(c2ccccc2)c2ccco2)C(=O)c2ccco2)cc1 (stereo not given) | -2 | 7 | 4 | 13 | -11 | -9
Fc1ccc(N2CCN(Cc3cn[nH]c3-c3ccccc3)CC2)cc1 | 7 | -3 | 1 | 4 | -3 | -7
CC(C)(C)C(=O)Nc1nc2c(c(=O)[nH]1)CCCC2 | -1 | -2 | 2 | 5 | -1 | 21*

Bioassay records deposited in PubChem by The Scripps Research Institute Molecular Screening Center.
